EBI2 antag: EBI2 receptor antagonists, beta-arrestin recruitment, primary screen, cell-based, luminescence, 7a,25-OHC stimulation, uHTS. G-protein coupled receptor 183 (Homo sapiens), P32249. 7a,25-OHC stimulated. inhibition, % at 5 µM. 0.81% of 360,000 active; in the data active = inhibition above about 38%;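 note: enzyme fragment complementation signal reports receptor beta-arrestin coupling in cells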
Target sequence (P32249 whole entry, looked up, the tested form may be a part): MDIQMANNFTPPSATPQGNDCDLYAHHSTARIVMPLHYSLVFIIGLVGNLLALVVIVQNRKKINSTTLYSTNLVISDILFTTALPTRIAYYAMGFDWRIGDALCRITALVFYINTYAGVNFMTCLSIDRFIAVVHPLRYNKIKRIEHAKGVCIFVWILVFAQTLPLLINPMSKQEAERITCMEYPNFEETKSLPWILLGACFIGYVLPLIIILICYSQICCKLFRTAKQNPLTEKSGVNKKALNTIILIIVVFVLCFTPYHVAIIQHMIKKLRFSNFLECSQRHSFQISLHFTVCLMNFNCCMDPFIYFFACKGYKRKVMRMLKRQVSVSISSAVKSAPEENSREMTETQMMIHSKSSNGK
GRIN3A LBD mod: binders of NR3A ligand-binding domain, primary screen, biophysical, differential scanning fluorimetry, uHTS | Glutamate receptor ionotropic, NMDA 3A (GRIN3A) ligand-binding domain | NR3A LBD differential scanning fluorimetry, Tm shift; 0% = protein alone, 100% = glycine-bound protein | Tm shift relative to glycine control, % at 25 µM | 2.5% of 340,000 active;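 active = melting temperature shift of at least 10% of the positive control shift, at one fixed dose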
MPTP inh: mitochondrial permeability transition pore inhibitors, primary screen, biochemical, isolated mouse mitochondria, absorbance. 1.4% of 360,000 active. Ca2+ swelling absorbance, 30 min. inhibition, % at 10 µM;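 active = inhibition of 50% or more, scaled per plate between neutral and stimulator controls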
SENP1 inh: human SENP1 catalytic domain inhibitors, primary screen, biochemical, FRET, uHTS; 0.21% of 360,000 active; AID 624204, 2012; inhibition, % at 10 µM; Sentrin-specific protease 1 (Homo sapiens), Q9P0U3; recombinant SENP1 catalytic domain, CyPet-SUMO1-YPet FRET cleavage;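 active = inhibition at least 30% at 10 µM, raw YFP signal under a set limit, fluorescence ratio 0.5 to 1.5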
Target sequence (Q9P0U3 419-644 limits assumed): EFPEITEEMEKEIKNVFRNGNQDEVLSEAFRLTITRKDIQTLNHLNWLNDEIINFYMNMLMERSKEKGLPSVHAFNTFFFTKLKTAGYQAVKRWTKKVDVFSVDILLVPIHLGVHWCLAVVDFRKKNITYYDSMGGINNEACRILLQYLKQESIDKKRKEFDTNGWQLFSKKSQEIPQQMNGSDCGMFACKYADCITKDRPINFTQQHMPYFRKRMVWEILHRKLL
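Test system: human SENP1 catalytic domain; medium: Tris pH 8 buffer plus EDTA, NaCl, BME, BSA, NP40, catalase; incubation: 50 min reaction at room temperature; technique: FRET, CFP and YFP emission; controls: no-enzyme low control and enzyme-plus-DMSO high control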
MPTP counter: fluorescence retest of MPTP screen hits in isolated mitochondria, single concentration | shares compounds with MPTP inh | membrane potential, Rhodamine 123 fluorescence | inhibition, % at 10 µM | 78% of 5,000 active | AID 624504, 2012; in the data active = inhibition above about 22%
MPTP abs DR: mitochondrial permeability transition pore inhibitors, dose response, biochemical, absorbance, uHTS hits | shares compounds with MPTP inh | isolated mitochondria swelling | IC50, µM | 58% of 780 active | AID 651561, 2012; in the data active = IC50 below about 20 µM
MPTP counter DR: fluorescent counter-screen in isolated mitochondria, dose response, counter-screen for MPTP inhibitor project, biochemical, fluorescence, uHTS hits. IC50, µM. 49% of 780 active. isolated mitochondria counterscreen, fluorescence read-out. AID 651564, 2012. shares compounds with MPTP inh; in the data active = IC50 below about 80 µM
Numbers stand for hits; 0 = inactive; - = no result given. An excerpt weighted towards active compounds, which were near 4.4% of everything screened.

SMILES	EBI2 antag	GRIN3A LBD mod	MPTP inh	SENP1 inh	MPTP counter	others
O=C1C(Cc2ccccc2)Nc2ncnc(N3CCOCC3)c2N1Cc1ccc(Cl)cc1 (stereo not drawn)	0	0	0	0	-
CC(C)n1c(N)c(C#N)c2ccc([N+](=O)[O-])cc2c1=O	0	0	0	0	-
O=C(Nc1cccc(C(F)(F)F)c1)n1cc(-c2ccccn2)c(N2CCOCC2)n1	0	0	86.5	0	96.0
CCOC(=O)N1CCc2c(sc3nc(SC(C)C)n(N)c(=O)c23)C1	0	0	62.0	0	25.3
CC1CCCCC1NC(=O)COC(=O)c1c2c(nc3ccccc13)/C(=C\c1ccco1)CC2 (stereo not drawn)	0	0	0	0	-
COCC(C)n1c(SCC(=O)NNC(=O)c2ccc(F)cc2)nc2ccccc2c1=O (stereo not drawn)	0	0	0	0	-
O=C(Cc1cccs1)Nc1nc(-c2ccc(F)cc2F)cs1	0	0	73	0	91
Cc1ccc(NC(=O)CSc2ccccc2NC(=O)c2ccccc2Cl)cc1Cl	0	11	90	0	87
O=C(c1cc(S(=O)(=O)N2CCN(c3ccccc3)CC2)ccc1Cl)N1CCCC(C(F)(F)F)C1 (stereo not drawn)	0	0	0	0	-
FC(F)(F)c1nnc(Nc2ccc(Cl)cc2)s1	0	0	79	0	75
CCCCn1c(=O)c(Cc2ccccc2)c(O)c2ccccc21	0	0	0	0	-
CCn1c(=O)n(CC)c2cc(S(=O)(=O)Nc3cc(C)cc(C)c3C#N)ccc21	0	0	0	0	-
COc1ccc(Cl)cc1NC(=O)CSc1nnc(C2CC2)n1C	0	0	0	0	-
Cn1cc(-c2csc(C(O)(c3ccccc3)C(F)(F)F)n2)cn1 (stereo not drawn)	0	-	0	0	-
O=C(Nc1cccc(C(F)(F)F)c1)C(Sc1ncnc2ccccc12)c1ccccc1 (stereo not drawn)	0	17.5	60.2	0	68.1
O=C(/C=C/c1ccc(O)c(O)c1)c1ccccc1O	0	25.0	73.3	0	62.8
Cc1nc(NN)c2c3c(sc2n1)COC(C)(C)C3	0	0	0	0	-
CCc1ccccc1OCC(=O)Nc1ccc(S(N)(=O)=O)cc1	0	0	0	0	-
O=C(O)CCN1C(=O)/C(=C\c2ccc(-c3nc4ccccc4s3)o2)SC1=S	0	0	89	0	0
O=C(Nc1nc(-c2ccccc2)cs1)c1ccc(Br)o1	0	0	82	0	21
COc1cc(NC(=O)c2cc(Cl)ccc2Cl)ccc1-c1cc2ccccc2oc1=O	0	0	0	0	-
CCCC#Cc1cnc2c(c1)C(=O)N([C@H](C)CO)C[C@H](C)[C@@H](CN(C)C(=O)CCN1CCCCC1)O2	0	-	0	0	-
CCOCCc1c(O)nc(SCC(=O)N2CCOCC2)[nH]c1=O	0	0	0	0	-
O=C1N(c2ccccc2C(F)(F)F)O[C@]1(c1ccccc1)C1CCCCC1	0	0	0	0	-
CN(C)c1ccc(C=c2c3ccccc3n3c2cc(-c2ccccc2)[n+]3C)cc1	0	0	58	0	75
SMILES	EBI2 antag	GRIN3A LBD mod	MPTP inh	SENP1 inh	MPTP counter	others
Clc1ccc(Nc2ncnc3ccc(Br)cc23)cc1	0	0	86.6	0	87.4
Cc1ccc(S(=O)(=O)N2CCCOC2CNC(=O)C(=O)NC2CCCCC2)cc1 (stereo not drawn)	0	0	0	0	-
CC(C)c1ccc(NC(=O)NCc2ccc(F)cc2)cc1	0	0	60.9	0	86.1
Cc1ccc(C)c(NCC(=O)c2ccc(Cl)cc2)c1	0	0	0	0	-
COc1ccc(Cn2c(C(C)C)nc3sc4ccccc4c(=O)c3c2=O)cc1	0	0	0	0	-
Cc1[nH]c2ccccc2c1/C=C(\C#N)S(=O)(=O)c1ccccc1	0	0	72	0	61
Cc1ccc(N2C(=O)C3C4C=CC(CNC(=S)N5CCN(c6cccc(C)c6)C(C)C5)(O4)C3C2=O)cc1 (stereo not drawn)	0	0	0	0	-
COC(=O)c1sc(NC(=O)c2ccc([N+](=O)[O-])o2)c(C#N)c1C	0	0	91.7	0	81.2
CCOc1ccc(/C=C(\C(=O)O)c2ccc(S(=O)(=O)N3CCOCC3)s2)cc1OC	0	12.2	0	0	-
CC1(C)CC(=Cc2cc(O)ccc2[N+](=O)[O-])C(=O)c2ccccc21	0	-	91.1	0	93.7
Cc1cc(C(=O)CSc2nnc(-c3cccs3)o2)c(C)n1-c1ccccc1	0	0	52	0	45
COc1ccccc1C1CCN(c2cc(O)ccc2[N+](=O)[O-])CC1	0	13	86	0	78
COc1ccc(-c2cc(C(F)(F)F)nc(SCc3cccc(C(=O)O)c3)n2)cc1	0	0	0	0	-
COc1cc(OC)c(NC(=O)c2cc3ccccc3cc2O)cc1Cl	0	26	90	0	33
COc1cccc(N2C(=NC(=O)C3CCCCC3)SC3CS(=O)(=O)CC32)c1 (stereo not drawn)	0	0	0	0	-
CCC(C)[C@@H](NC(=O)OC(C)(C)C)c1nnc(S(=O)(=O)Cc2cccc(C)c2)o1 (stereo partly drawn)	0	12.2	90.7	0	0
COC(=O)CNC(=O)/C=C/c1cc(Br)ccc1OC	0	0	0	0	-
O=[N+]([O-])c1ccc(NN=Cc2cccc([N+](=O)[O-])c2)cc1	0	34.0	92.1	0	65.3
O=C(COC(=O)CCSc1ccccc1)Nc1ccccc1Br	0	0	0	0	-
CCOc1ccccc1C(=O)Nc1cc(OC)ccc1OC	0	0	0	0	-
CC(=O)c1c(C)[nH]c(C(=O)Nc2nc(-c3ccccc3)c(C)s2)c1C	0	0	79	0	55
S=C(NCc1ccco1)N1CCN(c2nc(-c3ccccc3)cs2)CC1	0	0	0	0	-
COc1ccc(NC(=O)C2Cc3c(-c4cccc(F)c4)ccnc3O2)cc1OC (stereo not drawn)	0	-	68.3	0	65.1
O=C(c1ccco1)N1N=C(c2ccc3nccnc3c2)CC1c1ccccc1 (stereo not drawn)	0	0	0	0	-
CC(C)Oc1cccc(C(=O)NC(=S)Nc2ccccc2)c1	0	0	0	0	-
O=C(Nc1ccc(F)cc1)Nc1ccccc1NS(=O)(=O)c1cccs1	0	30	81	0	86
O=[N+]([O-])c1ccc(/C=[N+](\[O-])CCO)o1	0	0	0	0	-

Compound activity (PubChem BioAssay)
